Measured values: ChEMBL document CHEMBL5321249, “Appraisal of Fungus-Derived Xanthoquinodins as Broad-Spectrum Anti-Infectives Targeting Phylogenetically Diverse Human Pathogens” (J Nat Prod, 2023)

Tests used:
Cryptosporidium parvum = assay: Antiparasitic activity against Nanoluciferase-tagged Cryptosporidium parvum infected in human HCT-8 cells assessed as inhibition of parasite growth incubated for 48 hrs by NanoGlo luciferase reagent based assay; assay type: functional, organism-based; settings: HCT-8, 48 h
In short: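 HCT-8 cells grown 48 h to 50–75% confluence; calf-propagated oocysts activated 15 min in 10% bleach at room temperature, DPBS-washed, 5 × 10^3 per well in RPMI-1640 with 10% heat-inactivated FBS and penicillin-streptomycin plus graded compound, 48 h at 37 °C, 5% CO2. Lysed monolayers read with Nano-Glo; growth relative to infected untreated wells, no-parasite background; variable-slope sigmoidal EC50.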

[1] = Cytotoxicity against human HepG2 cells incubated for 48 hrs by MTS based assay; assay type: toxicity, cell-based
Trichomonas vaginalis = assay: Antiparasitic activity against Trichomonas vaginalis Donne PRA-98 incubated for 17 hrs by glutaraldehyde/propidium iodide/acridine orange staining based high-content imaging analysis; assay type: functional, organism-based; settings: Donne PRA-98, 17 h
Mycoplasma genitalium = assay: Antibacterial activity against Mycoplasma genitalium G37 assessed as bacterial growth inhibition incubated for 6 to 7 days by microbroth dilution assay; assay type: functional, organism-based; settings: Mycoplasmoides genitalium
In short: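 M. genitalium G37 from frozen stock grown 2 days in SP-4 broth at 37 °C, 5% CO2, to log phase; 0.45 μm-filtered, diluted 1:200 in SP-4 with 7.5% FBS, ~10^4 CFU per well with 2-fold serial compound dilutions in triplicate.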

[2] = Selectivity index, ratio of EC50 for cytotoxicity against human HepG2 cells to EC50 for antimalarial activity against asynchronous Plasmodium falciparum Dd2 infected in human A+ erythrocytes; assay type: toxicity, cell-based; settings: read-out: Ratio EC50
In short: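 SI is HepG2 EC50 over P. falciparum Dd2 EC50. Asynchronous-stage parasites were assayed by SYBR Green I fluorescence with chloroquine-treated and untreated controls, and EC50 came from dose–response fits. HepG2 cytotoxicity used an MTS absorbance assay in triplicate up to 25 μM, with a 5% Triton X-100 zero-viability control and a no-treatment control.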

Plasmodium falciparum = assay: Antimalarial activity against asynchronous Plasmodium falciparum Dd2 infected in human A+ erythrocytes incubated for 72 hrs by SYBR Green I dye based assay; assay type: functional, organism-based; settings: Dd2, Erythrocyte
[3] = Selectivity index, ratio of EC50 for cytotoxicity against human HepG2 cells to EC50 for antiparasitic activity against Nanoluciferase-tagged Cryptosporidium parvum infected in human HCT-8 cells assessed as inhibition of parasite growth; assay type: toxicity, cell-based; settings: read-out: Ratio EC50
In short: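 For the parasite, 5 × 10^3 bleach-activated Nanoluciferase-tagged oocysts per well infected HCT-8 monolayers at 50–75% confluence in RPMI-1640 with 10% FBS. They were incubated 48 h at 37 °C, 5% CO2, then lysed for luminescence. Growth was expressed as percent of infected untreated wells and fitted by variable-slope sigmoidal dose–response.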

[4] = Selectivity index, ratio of EC50 for cytotoxicity against human HepG2 cells to EC50 for antiparasitic activity against Trichomonas vaginalis Donne PRA-98; assay type: toxicity, cell-based; settings: read-out: Ratio EC50
In short: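 Trichomonads (4 × 10^4 per well) under microaerophilic conditions were treated with compound at no more than 0.5% DMSO for 17 h. Cells were then fixed with glutaraldehyde, propidium iodide and acridine orange, shaken, incubated 3 h at 37 °C, and counted by high-content imaging.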

[5] = Selectivity index, ratio of EC50 for cytotoxicity against human HepG2 cells to EC50 for antibacterial activity against Mycoplasma genitalium G37; assay type: cell-based; settings: read-out: Ratio EC50
In short: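 SI is HepG2 EC50 over M. genitalium G37 EC50. G37 (~10^4 CFU/well) was grown in SP-4 broth with 7.5% FBS against 2-fold serial dilutions in triplicate for 6–7 days at 37 °C, 5% CO2. Genomes were quantified by 16S rRNA qPCR against untreated wells. HepG2 cytotoxicity used an MTS assay in triplicate, maximum 25 μM, with Triton X-100-lysed and untreated controls.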

`CCOc1ccc2cc(-c3nn(CC4CCN(C)CC4)c4ncnc(N)c34)ccc2c1` gave an EC50 (Cryptosporidium parvum) of 1.1 µM.

For `Cc1cc(O)c2c(c1)[C@@H]([C@H]1c3cc(C)cc(O)c3C(=O)c3c(O)cc(O)cc31)c1cc(O)cc(O)c1C2=O`, the EC50 at 48 h [1] was 13.8 µM, the EC50 (Trichomonas vaginalis) was > 10 µM and the EC50 (Mycoplasma genitalium) was > 10 µM. The selectivity ratio [2] was 8.6, the EC50 (Cryptosporidium parvum) was > 7.2 µM and the EC50 (Plasmodium falciparum) was 1.65 µM.

For `COC(=O)[C@]1([C@@H]2CCC(=O)O2)CC(=O)c2c(cc3c(c2O)[C@@H]2C=C[C@@]4(C3)C(=O)c3cc(C)cc(O)c3C(=O)[C@]4(O)C2=O)O1`, the EC50 at 48 h [1] was > 25 µM, the EC50 (Trichomonas vaginalis) was > 10 µM and the EC50 (Mycoplasma genitalium) was > 10 µM. For the same compound, the EC50 (Cryptosporidium parvum) was > 6 µM and the EC50 (Plasmodium falciparum) was > 5 µM.

With `COC(=O)[C@@]12Oc3cc4c(c(O)c3C(=O)C1=C(O)CC[C@@H]2O)[C@@H]1C=C[C@@]2(C4)C(=O)c3cc(C)cc(O)c3C(=O)[C@]2(O)C1=O` the EC50 at 48 h [1] was > 25 µM, the EC50 (Trichomonas vaginalis) was > 10 µM and the EC50 (Mycoplasma genitalium) was > 10 µM. For the same compound, the EC50 (Cryptosporidium parvum) was > 10 µM and the EC50 (Plasmodium falciparum) was > 5 µM.

In the case of `COC(=O)[C@]1([C@@H](O)CCC(=O)O)CC(=O)c2c(cc3c(c2O)[C@@H]2C=C[C@@]4(C3)C(=O)c3cc(C)cc(O)c3C(O)=C4C2=O)O1`, the EC50 at 48 h [1] is reported as > 25 µM, the EC50 (Trichomonas vaginalis) is reported as > 10 µM and the EC50 (Mycoplasma genitalium) is reported as > 10 µM. For the same compound, the EC50 (Cryptosporidium parvum) was > 10 µM and the EC50 (Plasmodium falciparum) was > 5 µM.

For `COC(=O)[C@]1([C@@H]2CCC(=O)O2)CC(=O)c2c(O)cc(C)cc2O1`, the EC50 at 48 h [1] was > 25 µM, the EC50 (Trichomonas vaginalis) was > 10 µM and the EC50 (Mycoplasma genitalium) was > 10 µM. For the same compound, the EC50 (Cryptosporidium parvum) was > 40 µM and the EC50 (Plasmodium falciparum) was > 5 µM.

In the case of `COC(=O)[C@]1([C@@H](O)CCC(=O)O)CC(=O)c2c(cc3c(c2O)[C@@H]2C=C[C@@]4(C3)C(=O)c3cc(C)cc(O)c3C(=O)[C@]4(O)C2=O)O1`, the EC50 at 48 h [1] is reported as > 25 µM, the EC50 (Trichomonas vaginalis) is reported as > 10 µM and the EC50 (Mycoplasma genitalium) is reported as > 10 µM. The EC50 (Cryptosporidium parvum) was > 10 µM and the EC50 (Plasmodium falciparum) was > 5 µM.

With `COC(=O)[C@@]12Oc3cc4c(c(O)c3C(=O)[C@]1(O)C(=O)CC[C@@H]2O)[C@@H]1C=C[C@@]2(C4)C(=O)c3cc(C)cc(O)c3C(=O)[C@]2(O)C1=O` the EC50 at 48 h [1] was > 25 µM, the EC50 (Trichomonas vaginalis) was > 10 µM and the EC50 (Mycoplasma genitalium) was > 10 µM. The EC50 (Cryptosporidium parvum) was > 10 µM and the EC50 (Plasmodium falciparum) was > 5 µM.

With `COC(=O)[C@]12Oc3c(c(O)cc4c3[C@@H]3C=C[C@@]5(C4)C(=O)c4cc(C)cc(O)c4C(=O)[C@]5(O)C3=O)C(=O)C1=C(O)CC[C@@H]2O` the EC50 at 48 h [1] was > 25 µM, the EC50 (Trichomonas vaginalis) was > 10 µM and the EC50 (Mycoplasma genitalium) was > 10 µM. For the same compound, the EC50 (Cryptosporidium parvum) was > 10 µM and the EC50 (Plasmodium falciparum) was > 5 µM.

In the case of `Cc1cc(O)c2c(c1)[C@@H]([C@@H]1c3cc(C)cc(O)c3C(=O)c3c(O)cc(O)cc31)c1cc(O)cc(O)c1C2=O` (relative stereo), the EC50 at 48 h [1] is reported as 10.2 µM, the EC50 (Trichomonas vaginalis) is reported as > 10 µM and the EC50 (Mycoplasma genitalium) is reported as > 10 µM. The selectivity ratio [2] was 9.1, the EC50 (Cryptosporidium parvum) was > 2.4 µM and the EC50 (Plasmodium falciparum) was 1.12 µM.

`CC[C@H]1OC(=O)[C@H](C)[C@@H](O[C@H]2C[C@@](C)(OC)[C@@H](O)[C@H](C)O2)[C@H](C)[C@@H](O[C@@H]2O[C@H](C)C[C@H](N(C)C)[C@H]2O)[C@](C)(O)C[C@@H](C)CN(C)[C@H](C)[C@@H](O)[C@]1(C)O` [AZITHROMYCIN] showed an EC50 (Mycoplasma genitalium) of 0.0005 µM.

In the case of `Cc1ncc([N+](=O)[O-])n1CCO` [METRONIDAZOLE], the EC50 (Trichomonas vaginalis) is reported as 3.5 µM.

In the case of `COC(=O)[C@@]12Oc3cc4c(c(O)c3C(=O)C1=C(O)CC[C@@H]2O)[C@@H]1C=C[C@@]2(C4)C(=O)c3cc(C)cc(O)c3C(O)=C2C1=O` [XANTHOQUINODIN A1], the EC50 at 48 h [1] is reported as > 25 µM, the EC50 (Trichomonas vaginalis) is reported as 3.9 µM and the selectivity ratio [3] is reported as > 4.8. The selectivity ratio [4] was > 6.4, the EC50 (Mycoplasma genitalium) was 0.13 µM and the selectivity ratio [2] was > 86. The selectivity ratio [5] was > 62.5, the EC50 (Cryptosporidium parvum) was 5.2 µM and the EC50 (Plasmodium falciparum) was 0.29 µM.

For `COC(=O)[C@]12Oc3cc4c(c(O)c3C(=O)C1=C(O)CC[C@@H]2O)[C@@H]1C=C[C@@]2(C4)C(=O)c3cc(C)cc(O)c3C(O)=C2C1=O` [XANTHOQUINODIN A2], the EC50 at 48 h [1] was > 25 µM, the EC50 (Trichomonas vaginalis) was 6.8 µM and the selectivity ratio [3] was > 7.1. The selectivity ratio [4] was > 3.7, the EC50 (Mycoplasma genitalium) was 0.12 µM and the selectivity ratio [2] was > 50. The selectivity ratio [5] was > 125, the EC50 (Cryptosporidium parvum) was 3.5 µM and the EC50 (Plasmodium falciparum) was 0.5 µM.

For `COC(=O)[C@]1([C@@H]2CCC(=O)O2)CC(=O)c2c(cc3c(c2O)[C@@H]2C=C[C@@]4(C3)C(=O)c3cc(C)cc(O)c3C(O)=C4C2=O)O1` [XANTHOQUINODIN A3], the EC50 at 48 h [1] was > 25 µM, the EC50 (Trichomonas vaginalis) was > 10 µM and the EC50 (Plasmodium falciparum) was > 5 µM.
